Source: ChEMBL document CHEMBL1152649, “Synthesis, cytotoxicity and human telomerase inhibition activities of a series of 1,2-heteroannelated anthraquinones and anthra[1,2-d]imidazole-6,11-dione homologues” (2009)

What was measured:
UACC-257 = assay: Antiproliferative activity against human UACC257 cells assessed as cell growth at 10 uM; assay type: functional; conditions: read-out: Activity
Outline: (§1)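 NCI 60 cell line panel, single dose (10^-5 M), run per the Developmental Therapeutics Program protocol (one dose mean graph). Each result is the growth percentage of treated cells relative to untreated control cells.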

SK-MEL-5 = assay: Antiproliferative activity against human SK-MEL-5 cells assessed as cell growth at 10 uM; assay type: functional; conditions: read-out: Activity
Outline: (§2)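 NCI 60 cell line panel, single-dose screen (10^-5 M) run by the developmental therapeutics program protocol. Results are given as growth percent of treated cells relative to untreated control cells for each line.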

[1] = target: Telomerase reverse transcriptase (Homo sapiens) (UniProt O14746); assay: Inhibition of TERT in human H1299 cells assessed as residual transcriptional activity at 100 uM after 24 hrs by SEAP reporter gene assay; values are per cent of control
Chain of Telomerase reverse transcriptase (Homo sapiens) (O14746 whole entry): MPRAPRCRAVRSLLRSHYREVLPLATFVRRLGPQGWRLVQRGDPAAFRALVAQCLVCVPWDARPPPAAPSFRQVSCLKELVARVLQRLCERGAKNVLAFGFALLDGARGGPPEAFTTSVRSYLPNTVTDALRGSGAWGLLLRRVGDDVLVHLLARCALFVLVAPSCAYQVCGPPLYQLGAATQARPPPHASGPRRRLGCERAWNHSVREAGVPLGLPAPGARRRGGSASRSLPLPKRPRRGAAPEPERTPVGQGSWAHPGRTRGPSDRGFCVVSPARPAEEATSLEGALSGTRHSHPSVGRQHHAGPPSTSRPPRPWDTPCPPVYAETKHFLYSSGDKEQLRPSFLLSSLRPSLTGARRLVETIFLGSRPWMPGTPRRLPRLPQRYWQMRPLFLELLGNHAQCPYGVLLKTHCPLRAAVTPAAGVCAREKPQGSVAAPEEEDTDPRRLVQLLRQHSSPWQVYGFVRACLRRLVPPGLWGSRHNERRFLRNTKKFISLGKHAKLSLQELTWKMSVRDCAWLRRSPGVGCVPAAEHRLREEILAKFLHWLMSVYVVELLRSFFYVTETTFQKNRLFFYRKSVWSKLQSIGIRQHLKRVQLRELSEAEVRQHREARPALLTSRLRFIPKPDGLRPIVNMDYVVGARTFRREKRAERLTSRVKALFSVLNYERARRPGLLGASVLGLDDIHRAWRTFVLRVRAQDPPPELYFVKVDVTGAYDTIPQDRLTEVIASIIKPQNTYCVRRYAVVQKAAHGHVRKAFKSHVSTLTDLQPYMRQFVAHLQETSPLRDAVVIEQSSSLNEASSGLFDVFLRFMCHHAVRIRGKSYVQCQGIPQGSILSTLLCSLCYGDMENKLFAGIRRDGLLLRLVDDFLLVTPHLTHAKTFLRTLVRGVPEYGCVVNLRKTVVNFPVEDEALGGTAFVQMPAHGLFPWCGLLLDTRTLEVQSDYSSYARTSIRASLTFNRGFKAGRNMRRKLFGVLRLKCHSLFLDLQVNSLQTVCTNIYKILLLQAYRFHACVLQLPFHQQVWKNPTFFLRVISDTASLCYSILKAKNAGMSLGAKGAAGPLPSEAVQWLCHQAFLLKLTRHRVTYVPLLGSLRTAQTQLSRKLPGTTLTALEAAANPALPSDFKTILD

TK-10 = assay: Antiproliferative activity against human TK10 cells assessed as cell growth at 10 uM; assay type: functional; conditions: read-out: Activity; outline: as §1
SF-539 = assay: Antiproliferative activity against human SF539 cells assessed as cell growth at 10 uM; assay type: functional; conditions: read-out: Activity; outline: as §2
CAKI-1 = assay: Antiproliferative activity against human Caki1 cells assessed as cell growth at 10 uM; assay type: functional; conditions: read-out: Activity; outline: as §2
OVCAR-3 = assay: Antiproliferative activity against human OVCAR-3 cells assessed as cell growth at 10 uM; assay type: functional; conditions: read-out: Activity; outline: as §2
786-0 = assay: Antiproliferative activity against human 786-0 cells assessed as cell growth at 10 uM; assay type: functional; conditions: read-out: Activity; outline: as §2
HCC 2998 = assay: Antiproliferative activity against human HCC2998 cells assessed as cell growth at 10 uM; assay type: functional; conditions: read-out: Activity; outline: as §2
Malme-3M = assay: Antiproliferative activity against human MALME-3M cells assessed as cell growth at 10 uM; assay type: functional; conditions: read-out: Activity; outline: as §2
SK-MEL-28 = assay: Antiproliferative activity against human SK-MEL-28 cells assessed as cell growth at 10 uM; assay type: functional; conditions: read-out: Activity; outline: as §2
LOX IMVI = assay: Antiproliferative activity against human LOXIMVI cells assessed as cell growth at 10 uM; assay type: functional; conditions: read-out: Activity; outline: as §2
T47D = assay: Antiproliferative activity against human T47D cells assessed as cell growth at 10 uM; assay type: functional; conditions: read-out: Activity; outline: as §1
K562 = assay: Antiproliferative activity against human K562 cells assessed as cell growth at 10 uM; assay type: functional; conditions: read-out: Activity; outline: as §2
NCI-H226 = assay: Antiproliferative activity against human NCI-H226 cells assessed as cell growth at 10 uM; assay type: functional; conditions: read-out: Activity; outline: as §2
COLO 205 = assay: Antiproliferative activity against human COLO205 cells assessed as cell growth at 10 uM; assay type: functional; conditions: read-out: Activity; outline: as §2
A549 = assay: Antiproliferative activity against human A549 cells assessed as cell growth at 10 uM; assay type: functional; conditions: read-out: Activity; outline: as §2
[2] = target: Telomerase reverse transcriptase (Homo sapiens) (UniProt O14746); assay: Inhibition of TERT in human H1299 cells assessed as residual transcriptional activity at 10 uM after 24 hrs by SEAP reporter gene assay; values are per cent of control
EKVX = assay: Antiproliferative activity against human EKVX cells assessed as cell growth at 10 uM; assay type: functional; conditions: read-out: Activity; outline: as §2
CCRF-CEM = assay: Antiproliferative activity against human CCRF-CEM cells assessed as cell growth at 10 uM; assay type: functional; conditions: read-out: Activity; outline: as §2
A498 = assay: Antiproliferative activity against human A498 cells assessed as cell growth at 10 uM; assay type: functional; conditions: read-out: Activity; outline: as §2
DU-145 = assay: Antiproliferative activity against human DU145 cells assessed as cell growth at 10 uM; assay type: functional; conditions: read-out: Activity; outline: as §2
SR = assay: Antiproliferative activity against human SR cells assessed as cell growth at 10 uM; assay type: functional; conditions: read-out: Activity; outline: as §1
HCT-15 = assay: Antiproliferative activity against human HCT15 cells assessed as cell growth at 10 uM; assay type: functional; conditions: read-out: Activity; outline: as §2
SK-MEL-2 = assay: Antiproliferative activity against human SK-MEL-2 cells assessed as cell growth at 10 uM; assay type: functional; conditions: read-out: Activity; outline: as §2
SW-620 = assay: Antiproliferative activity against human SW620 cells assessed as cell growth at 10 uM; assay type: functional; conditions: read-out: Activity; outline: as §1
SNB-75 = assay: Antiproliferative activity against human SNB75 cells assessed as cell growth at 10 uM; assay type: functional; conditions: read-out: Activity; outline: as §1
UACC-62 = assay: Antiproliferative activity against human UACC62 cells assessed as cell growth at 10 uM; assay type: functional; conditions: read-out: Activity; outline: as §1
OVCAR-4 = assay: Antiproliferative activity against human OVCAR4 cells assessed as cell growth at 10 uM; assay type: functional; conditions: read-out: Activity; outline: as §2
NCI-H460 = assay: Antiproliferative activity against human NCI-H460 cells assessed as cell growth at 10 uM; assay type: functional; conditions: read-out: Activity; outline: as §2
HCT-116 = assay: Antiproliferative activity against human HCT116 cells assessed as cell growth at 10 uM; assay type: functional; conditions: read-out: Activity; outline: as §2
NCI-H23 = assay: Antiproliferative activity against human NCI-H23 cells assessed as cell growth at 10 uM; assay type: functional; conditions: read-out: Activity; outline: as §2
UO-31 = assay: Antiproliferative activity against human UO31 cells assessed as cell growth at 10 uM; assay type: functional; conditions: read-out: Activity; outline: as §1
OVCAR-5 = assay: Antiproliferative activity against human OVCAR5 cells assessed as cell growth at 10 uM; assay type: functional; conditions: read-out: Activity; outline: as §2
KM12 = assay: Antiproliferative activity against human KM12 cells assessed as cell growth at 10 uM; assay type: functional; conditions: read-out: Activity; outline: as §2
[3] = Cytotoxicity against human H1299 cells at 100 uM after 48 hrs by MTT assay; assay type: functional; conditions: NCI-H1299, 48 h
Outline: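 H1299 non-small cell lung cancer cells were grown in RPMI 1640 with 10% FBS, penicillin and streptomycin at 37 °C under 5% CO2. About 2 × 10³ cells per well were seeded and left 24 h. Compounds were dissolved fresh in DMSO, diluted into complete medium and applied for 48 h. MTT was then added for 4 h at 37 °C, followed by lysis buffer (20% SDS, 50% DMF) for 16 h, and absorbance was read at 550 nm.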

[4] = Antiproliferative activity against human Hs 578T cells assessed as cell growth at 10 uM; assay type: functional; conditions: read-out: Activity; outline: as §2
M14 = assay: Antiproliferative activity against human M14 cells assessed as cell growth at 10 uM; assay type: functional; conditions: read-out: Activity; outline: as §2
HOP-62 = assay: Antiproliferative activity against human HOP62 cells assessed as cell growth at 10 uM; assay type: functional; conditions: read-out: Activity; outline: as §2
ACHN = assay: Antiproliferative activity against human ACHN cells assessed as cell growth at 10 uM; assay type: functional; conditions: read-out: Activity; outline: as §2
SF-268 = assay: Antiproliferative activity against human SF268 cells assessed as cell growth at 10 uM; assay type: functional; conditions: read-out: Activity; outline: as §2
OVCAR-8 = assay: Antiproliferative activity against human OVCAR8 cells assessed as cell growth at 10 uM; assay type: functional; conditions: read-out: Activity; outline: as §2
NCI-H322M = assay: Antiproliferative activity against human NCI-H322M cells assessed as cell growth at 10 uM; assay type: functional; conditions: read-out: Activity; outline: as §2
SN12C = assay: Antiproliferative activity against human SN12C cells assessed as cell growth at 10 uM; assay type: functional; conditions: read-out: Activity; outline: as §2
SNB-19 = assay: Antiproliferative activity against human SNB19 cells assessed as cell growth at 10 uM; assay type: functional; conditions: read-out: Activity; outline: as §2
HT-29 = assay: Antiproliferative activity against human HT-29 cells assessed as cell growth at 10 uM; assay type: functional; conditions: read-out: Activity; outline: as §2

Structure (SMILES): O=C1c2ccccc2C(=O)c2c1ccc1nsnc21
- growth at 10 µM (UACC-257): -83.1%
- growth at 10 µM (SK-MEL-5): 8.52%
- residual activity [1]: 9%
- growth at 10 µM (TK-10): 97%
- growth at 10 µM (SF-539): -47.1%
- growth at 10 µM (CAKI-1): 1.97%
- growth at 10 µM (OVCAR-3): -15.5%
- growth at 10 µM (786-0): -26%
- growth at 10 µM (HCC 2998): -0.74%
- growth at 10 µM (Malme-3M): -71.5%
- growth at 10 µM (SK-MEL-28): 15.5%
- growth at 10 µM (LOX IMVI): -50.6%
- growth at 10 µM (T47D): -45.5%
- growth at 10 µM (K562): 49.6%
- growth at 10 µM (NCI-H226): 97.8%
- growth at 10 µM (COLO 205): 112%
- growth at 10 µM (A549): 104%
- residual activity [2]: 10%
- growth at 10 µM (EKVX): 103%
- growth at 10 µM (CCRF-CEM): -30.8%
- growth at 10 µM (A498): 130%
- growth at 10 µM (DU-145): 40.8%
- growth at 10 µM (SR): 4.96%
- growth at 10 µM (HCT-15): 1.48%
- growth at 10 µM (SK-MEL-2): -73.2%
- growth at 10 µM (SW-620): 7.3%
- growth at 10 µM (SNB-75): 79%
- growth at 10 µM (UACC-62): -82.3%
- growth at 10 µM (OVCAR-4): -94.4%
- growth at 10 µM (NCI-H460): 77.4%
- growth at 10 µM (HCT-116): -50%
- growth at 10 µM (NCI-H23): 16.1%
- growth at 10 µM (UO-31): -79.3%
- growth at 10 µM (OVCAR-5): -20.1%
- growth at 10 µM (KM12): 98.6%
- viability at 100 µM [3]: 17%
- growth at 10 µM [4]: -7.4%
- growth at 10 µM (M14): 74.5%
- growth at 10 µM (HOP-62): -100%
- growth at 10 µM (ACHN): -94.3%
- growth at 10 µM (SF-268): 16.3%
- growth at 10 µM (OVCAR-8): -10.1%
- growth at 10 µM (NCI-H322M): 126%
- growth at 10 µM (SN12C): -73.3%
- growth at 10 µM (SNB-19): 79%
- growth at 10 µM (HT-29): 117%
